Data reported in ChEMBL document CHEMBL1132354, “Novel antidiabetic and hypolipidemic agents. 5. Hydroxyl versus benzyloxy containing chroman derivatives” (J Med Chem, 1999).

How the values were obtained:
[1] = The Tmax value in female wistar rat at 100 mg/kg, p.o. dose; format: ADME, organism-based; set-up: dose 100 mg/kg, route oral; details: in vivo, po
In short: (§1)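 Wistar rats, 200–225 g, fasted 12 h with free access to water and fed 3 h after dosing. Single dose of 100 mg/kg p.o. given as a 0.5% CMC suspension. Retro-orbital blood, 0.4 mL, taken into heparinized tubes at several time points. Plasma drug measured by HPLC with fluorescence detection on a C18 column. Parameters from noncompartmental analysis, AUC by trapezoidal rule. Four rats per group, mean ± SD.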

[2] = The Tmax value in male wistar rat at 100 mg/kg, p.o. dose; format: ADME, organism-based; set-up: dose 100 mg/kg, route oral; details: in vivo, po; in short: as §1
Rattus norvegicus [3] = assay: (§2) The AUC(0-infinitive) value in female wistar rat at 100 mg/kg, p.o. dose; format: ADME, organism-based; set-up: time infinity, dose 100 mg/kg, route oral; unit not given here; details: in vivo, po; in short: as §1
Rattus norvegicus [4] = assay: The AUC(0-infinitive) value in male wistar rat at 100 mg/kg, p.o. dose; format: ADME, organism-based; set-up: time infinity, dose 100 mg/kg, route oral; details: in vivo, po; in short: as §1
Rattus norvegicus [5] = assay: (§3) The AUC(0-t)value in female wistar rat at 100 mg/kg, p.o. dose; format: ADME, organism-based; set-up: dose 100 mg/kg, route oral; unit not given here; details: in vivo, po; in short: as §1
Rattus norvegicus [6] = assay: The AUC(0-t)value in male wistar rat at 100 mg/kg, p.o. dose; format: ADME, organism-based; set-up: dose 100 mg/kg, route oral; details: in vivo, po; in short: as §1
[7] = The Cmax value in female wistar rat at 100 mg/kg, p.o. dose; format: ADME, organism-based; set-up: dose 100 mg/kg, route oral; details: in vivo, po; in short: as §1
[8] = The Cmax value in male wistar rat at 100 mg/kg, p.o. dose; format: ADME, organism-based; set-up: dose 100 mg/kg, route oral; details: in vivo, po; in short: as §1
[9] = The Kel value in female wistar rat at 100 mg/kg, p.o. dose; format: ADME, organism-based; set-up: dose 100 mg/kg, route oral; details: in vivo, po; in short: as §1
[10] = The Kel value in male wistar rat at 100 mg/kg, p.o. dose; format: ADME, organism-based; set-up: dose 100 mg/kg, route oral; details: in vivo, po; in short: as §1
[11] = The half life value in male wistar rat at 100 mg/kg, p.o. dose; format: ADME, organism-based; set-up: dose 100 mg/kg, route oral; details: in vivo, po; in short: as §1
Mus musculus [12] = assay: The compound was tested for percent reduction in plasma glucose after 6 days of treatment at a dose of 100 mg/kg/day in mice; format: functional
In short: (§4)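 Male C57BL/KsJ-db/db mice, 8 weeks old, chow ad libitum, grouped by similar starting plasma glucose (n = 4–6 per group). Dosed orally by gavage in 0.5% CMC vehicle (10 mL/kg) daily for 6 days. Retro-orbital blood taken 1 h post-dose on days 0 and 6. Plasma glucose and triglyceride measured with kits. % reduction = {1−[(TT/OT)/(TC/OC)]}×100 versus vehicle controls, mean ± SE.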

Mus musculus [13] = assay: The compound was tested for percent reduction in plasma triglyceride after 6 days of treatment at a dose of 100 mg/kg/day in mice; format: functional; in short: as §4
[14] = target: T1, Peroxisome proliferator-activated receptor alpha (Homo sapiens) (UniProt Q07869); assay: Fold activation against Peroxisome proliferator activated receptor alpha (50 uM)
T1 sequence (whole entry): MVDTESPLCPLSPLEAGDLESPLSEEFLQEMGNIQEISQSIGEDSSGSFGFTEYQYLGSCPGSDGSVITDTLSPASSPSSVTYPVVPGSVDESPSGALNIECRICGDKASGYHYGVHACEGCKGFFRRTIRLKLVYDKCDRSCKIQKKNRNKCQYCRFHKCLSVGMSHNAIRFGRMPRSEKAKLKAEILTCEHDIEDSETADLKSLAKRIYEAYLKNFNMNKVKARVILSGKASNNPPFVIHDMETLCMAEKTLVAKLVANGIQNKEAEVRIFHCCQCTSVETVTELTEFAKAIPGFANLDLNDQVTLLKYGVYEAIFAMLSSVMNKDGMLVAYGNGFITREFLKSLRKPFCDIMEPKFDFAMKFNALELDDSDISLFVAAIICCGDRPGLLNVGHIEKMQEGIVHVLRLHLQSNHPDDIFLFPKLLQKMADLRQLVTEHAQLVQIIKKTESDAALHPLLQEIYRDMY
In short: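 GAL4 fusion of human PPARα LBD (aa 167–468) with a GAL4-response-element luciferase reporter, transiently transfected into HEK-293 cells. Cells kept in DMEM with 10% delipidated serum, seeded 43 h post-transfection, then treated at 50 μM. DMSO (1:1000) served as blank. Luciferase read as fold activation over untreated cells. Mean of three to four experiments.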

[15] = The half life value in female wistar rat at 100 mg/kg, p.o. dose; format: ADME, organism-based; set-up: dose 100 mg/kg, route oral; details: in vivo, po; in short: as §1
Mus musculus [16] = assay: The compound was tested for percent reduction in plasma triglyceride after 6 days of treatment at 100 mg/kg/day in mice; format: functional; in short: as §4
Mus musculus [17] = assay: The compound was tested for percent reduction in plasma glucose after 6 days of treatment at a dose of 100 mg/kg/day (oral gavage) in mice; format: functional; in short: as §4
Mus musculus [18] = assay: The compound was tested for percent reduction in plasma triglyceride after 6 days of treatment at 30 mg/kg/day in mice; format: functional; in short: as §4
Mus musculus [19] = assay: The compound was tested for percent reduction in plasma glucose after 6 days of treatment at 30 mg/kg/day in mice; format: functional; in short: as §4
Mus musculus [20] = assay: The compounds(21:4) were tested for percent reduction in plasma glucose after 6 days of treatment at 200 mg/kg/day(oral gavage) in mice; format: functional; in short: as §4
Mus musculus [21] = assay: The compounds(3:7) were tested for percent reduction in plasma glucose after 6 days of treatment at 200 mg/kg/day(oral gavage) in mice; format: functional; in short: as §4
Mus musculus [22] = assay: The compound was tested for percent reduction in plasma triglyceride after 6 days of treatment at a dose of 200 mg/kg/day (oral gavage) in mice; format: functional; in short: as §4
Mus musculus [23] = assay: The compound was tested for percent reduction in plasma glucose after 6 days of treatment at a dose of 200 mg/kg/day (oral gavage) in mice; format: functional; in short: as §4
Mus musculus [24] = assay: The compound was tested for percent reduction in plasma triglyceride after 6 days of treatment at 30 mg/kg/day; format: functional; in short: as §4
Rattus norvegicus [25] = assay: as §2; format: ADME, organism-based; set-up: time infinity, dose 100 mg/kg, route oral; details: in vivo, po; in short: as §1
Rattus norvegicus [26] = assay: as §3; format: ADME, organism-based; set-up: dose 100 mg/kg, route oral; details: in vivo, po; in short: as §1
Mus musculus [27] = assay: The compound was tested for percent reduction in plasma triglyceride after 6 days of treatment at a dose of 100 mg/kg/day (oral gavage) in mice; format: functional; in short: as §4
Rattus norvegicus [28] = assay: The AUC(0-t)value in female wistar rat at 100 mg/kg, p.o. dose […]; format: ADME, organism-based; set-up: dose 100 mg/kg, route oral; details: in vivo, po

Cc1c(C)c2c(c(C)c1OCc1ccccc1)CCC(C)(COc1ccc(CC3SC(=O)NC3=O)cc1)O2 (configuration not stated)
Tmax [1]: 3.33 h | Tmax [2]: 4.33 h | AUC (Rattus norvegicus [3]): 29.76 | AUC (Rattus norvegicus [4]): 21.02 µg/h/mL | AUC (Rattus norvegicus [5]): 15.83 | AUC (Rattus norvegicus [6]): 14.26 µg/h/mL | Cmax [7]: 1830 ng/mL | Cmax [8]: 2170 ng/mL | k el [9]: 2.22e-05 s⁻¹ | k el [10]: 3.33e-05 s⁻¹ | half-life [11]: 5.78 h | Reduction (Mus musculus [12]): 64% | Reduction (Mus musculus [13]): 34% | Fold activation [14]: 1.79 | half-life [15]: 9.27 h

Cc1c(C)c2c(c(C)c1OCc1ccccc1)CCC(C)(CN1CCC[C@@H](Oc3ccc(/C=C4\SC(=O)NC4=O)cc3)C1)O2 (some centres not stated)
Reduction (Mus musculus [16]): 24% | Reduction (Mus musculus [17]): 5%

Cc1c(C)c2c(c(C)c1OCc1ccccc1)CCC(C)(CN1CCC[C@H]1COc1ccc(/C=C3\SC(=O)[N-]C3=O)cc1)O2.[Na+] (some centres not stated)
Reduction (Mus musculus [18]): 58% | Reduction (Mus musculus [19]): 8%

Cc1c(C)c2c(c(C)c1OCc1ccccc1)CCC(C)(CN1CCC[C@H]1COc1ccc(CC3SC(=O)NC3=O)cc1)O2.Cl (some centres not stated)
Reduction (Mus musculus [19]): 12%

Cc1c(C)c2c(c(C)c1O)CCC(C)(CN1CCC[C@H]1COc1ccc(/C=C3\SC(=O)NC3=O)cc1)O2 (some centres not stated)
Reduction (Mus musculus [16]): 36% | Reduction (Mus musculus [17]): 37%

Cc1c(C)c2c(c(C)c1OCc1ccccc1)CCC(C)(CN1CCC[C@@H](Oc3ccc(/C=C4\SC(=O)NC4=O)cc3)C1)O2.Cc1c(C)c2c(c(C)c1OCc1ccccc1)CCC(C)(CN1CCC[C@H]1COc1ccc(/C=C3\SC(=O)NC3=O)cc1)O2 (some centres not stated)
Reduction (Mus musculus [20]): 52% | Reduction (Mus musculus [21]): 53%

Cc1c(C)c2c(c(C)c1OCc1ccccc1)CCC(C)(CN1CCC[C@H]1COc1ccc(CC3SC(=O)[N-]C3=O)cc1)O2.[Na+] (some centres not stated)
Reduction (Mus musculus [18]): 66% | Reduction (Mus musculus [19]): 36%

Cc1c(C)c2c(c(C)c1O)CCC(C)(COc1ccc(CC3SC(=O)NC3=O)cc1)O2 (configuration not stated) [TROGLITAZONE]
Tmax [2]: 2 h | AUC (Rattus norvegicus [4]): 5.68 µg/h/mL | AUC (Rattus norvegicus [6]): 5.09 µg/h/mL | Cmax [8]: 770 ng/mL | k el [10]: 5.28e-05 s⁻¹ | half-life [11]: 3.9 h | Reduction (Mus musculus [12]): 26% | Reduction (Mus musculus [22]): 50% | Reduction (Mus musculus [23]): 24%

Cc1c(C)c2c(c(C)c1OCc1ccccc1)CCC(C)(CN1CCC[C@H]1COc1ccc(/C=C3\SC(=O)NC3=O)cc1)O2 (some centres not stated)
Reduction (Mus musculus [24]): 26% | Reduction (Mus musculus [19]): 41% | Reduction (Mus musculus [17]): 68%

Cc1c(C)c2c(c(C)c1OCc1ccccc1)CCC(C)(CN(C)CCOc1ccc(/C=C3\SC(=O)NC3=O)cc1)O2 (configuration not stated)
Tmax [1]: 3.25 h | Cmax [7]: 4120 ng/mL | AUC (Rattus norvegicus [25]): 34.49 µg/h/mL | AUC (Rattus norvegicus [26]): 27.47 µg/h/mL | k el [9]: 4.17e-05 s⁻¹ | Reduction (Mus musculus [23]): 45% | half-life [15]: 4.87 h

Cc1c(C)c2c(c(C)c1OCc1ccccc1)CCC(C)(COc1ccc(/C=C3\SC(=O)NC3=O)cc1)O2 (configuration not stated)
Tmax [1]: 4.33 h | AUC (Rattus norvegicus [3]): 18.5 | AUC (Rattus norvegicus [5]): 14.4 | Cmax [7]: 1090 ng/mL | k el [9]: 1.94e-05 s⁻¹ | Reduction (Mus musculus [27]): 38% | Reduction (Mus musculus [17]): 39% | Fold activation [14]: 0.67 | half-life [15]: 10.4 h

Cc1c(C)c2c(c(C)c1O)CCC(C)(COc1ccc(/C=C3\SC(=O)NC3=O)cc1)O2 (configuration not stated)
Tmax [1]: 1.75 h | AUC (Rattus norvegicus [3]): 3.12 | AUC (Rattus norvegicus [5]): 2.44 | Cmax [7]: 680 ng/mL | k el [9]: 6.94e-05 s⁻¹ | Reduction (Mus musculus [27]): 26% | Reduction (Mus musculus [17]): 62% | Fold activation [14]: 0.58 | half-life [15]: 2.82 h

Cc1c(C)c2c(c(C)c1O)CCC(C)(CN(C)CCOc1ccc(CC3SC(=O)NC3=O)cc1)O2 (configuration not stated)
Reduction (Mus musculus [23]): 3%

Cc1c(C)c2c(c(C)c1OCc1ccccc1)CCC(C)(CN1CCC[C@H]1COc1ccc(CC3SC(=O)NC3=O)cc1)O2 (some centres not stated)
Reduction (Mus musculus [19]): 23% | Reduction (Mus musculus [17]): 26%

Cc1c(C)c2c(c(C)c1O)CCC(C)(CN(C)CCOc1ccc(/C=C3\SC(=O)NC3=O)cc1)O2 (configuration not stated)
Tmax [1]: 1.38 h | Cmax [7]: 9920 ng/mL | AUC (Rattus norvegicus [25]): 44.94 µg/h/mL | AUC (Rattus norvegicus [28]): 44.2 µg/h/mL | k el [9]: 0.000106 s⁻¹ | Reduction (Mus musculus [23]): 36%
